Jurkat NFkB inh: inhibitors of the PMA/ionomycin-induced NF-kB reporter in Jurkat cells; actives 0.53% (n = 330,000); PMA/ionomycin-induced NF-kB luciferase reporter, luminescence; inhibition, % at 4 µM; in the data active = inhibition above about 50%
Gli-Sufu block: blocks Gli-Sufu signaling in a luciferase reporter | Sufu-KO-LIGHT fibroblasts, Gli luciferase reporter luminescence | inhibition, % at 5 µM | actives 0.74% (n = 340,000) | AID 588413;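 active = inhibition above about 55%, limit read from the data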;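 also: 0% = DMSO-treated cells and 100% = wells with medium but no cells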
CHOP inh: inhibitors of CHOP induction in ER stress response. CHO-K1 CHOP-promoter luciferase, tunicamycin-induced, 15-18 h. actives 3.8% (n = 220,000). AID 2732. inhibition, % at 10 µM;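 active = compounds that reduced the stress-induced luciferase reporter signal by more than about 70% of percent inhibition, limit read from the data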;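 also: 0% = tunicamycin plus vehicle and 100% = wells without tunicamycin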
XBP1 UPR activ: adaptive UPR (XBP1) activation. CHO-XBP1 luciferase reporter, IRE1-XBP1 UPR activation, luminescence; percent of tunicamycin response, DMSO as zero. activation, % at 20 µM. actives 0.33% (n = 330,000). AID 463104;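 active = versus positive control, 20 µM dose yields 30% or more activation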;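 also: 100% = tunicamycin at 10 µg/mL and 0% = DMSO only wells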
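Material: CHO-XBP1 cells stably carrying IRE1-XBP1-driven luciferase reporter / Amount: 1000 cells per well / Compound: 20 µM, 1% DMSO / Times: 6 h treatment, 37 °C / Detection: luciferase luminescence / Measure: % activation of reporter signal versus tunicamycin and DMSO controls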
UPR CHOP act: activators of apoptotic arm of unfolded protein response (CHOP); CHO-CHOP luciferase reporter, UPR activation, luminescence; percent of tunicamycin response over DMSO baseline; activation, % at 10 µM; actives 0.34% (n = 330,000); AID 449763;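 active = at 10 µM dose, activation of 40% or more, normalized to positive control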;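 also: 100% = tunicamycin at 10 µg/mL and 0% = DMSO alone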
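Test system: CHO CHOP reporter cells. Input: 500 CHO-CHOP cells per well. Medium: F12 with 10% FBS. Technique: luciferase luminescence. Measure: percent activation relative to tunicamycin control. Dosing: 10 µM compound, 0.5% DMSO. Timing: 16-18 h cell attachment, then 6 h compound exposure, 37 °C.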
697 NFkB inh: lowers PMA/ionomycin-induced NF-kB signal in 697 B cells; 697 B-cell NF-kB luciferase reporter, 16 h; inhibition, % at 4 µM; actives 0.33% (n = 330,000); in the data active = inhibition above about 35%
Gli-Sufu confirm: Gli-SUFU antagonism confirmation, single concentration; shares compounds with Gli-Sufu block; Sufu-KO-LIGHT cells, Gli luciferase reporter, luminescence; inhibition, % at 5 µM; actives 40% (n = 2,500);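 active = mean inhibition at 5 µM reaching about 45%, limit read from the data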;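 also: plate controls were DMSO-treated cells for no effect and wells lacking cells for full effect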
SufuKO cytotox: cytotoxic in Gli-SUFU antagonist counter-screen; shares compounds with Gli-Sufu block; Sufu-KO-LIGHT cells cytotoxicity, ATP luminescence; cytotoxicity, % at 5 µM; actives 32% (n = 2,500);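 active = mean cytotoxicity at 5 µM above about 25%, limit read from the data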;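 also: cells exposed to compound overnight for roughly 16 to 18 hours; plate controls were DMSO wells with cells for no effect and medium without cells for full effect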
Wnt3a cs: counter-screen for Gli-SUFU antagonists: Wnt3a reporter inhibition. shares compounds with Gli-Sufu block. Wnt-LIGHT cells, Wnt3a-driven luciferase reporter, luminescence. inhibition, % at 6.25 µM. actives 20% (n = 2,500). AID 651995;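 active = mean inhibition above about 25%, limit read from the data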
Active calls of the source: *; . = no result shown. The list is not random: actives were taken first. Their share in the collection is about 3.9%.

SMILES	Jurkat NFkB inh	Gli-Sufu block	CHOP inh	XBP1 UPR activ	UPR CHOP act	697 NFkB inh	Gli-Sufu confirm	SufuKO cytotox	Wnt3a cs
O=C(Nc1ccccc1)c1ccccc1NC(=O)C1CCCCC1	2.0	-6.5	67.5	-2.6	0.0	-18.0	.	.	.
O=C(NN=C1CCCC1)c1ccc(O)cc1	-0.4	50.6	.	-2.1	0.0	5.1	20.9	16.4	8.5
O=C1CC[C@@]23CCCN2C(=O)CCCC3C1 (stereo partly drawn)	.	55.3*	.	1.1	0.5	-11.1	18.1	12.7	8.5
CSc1ccc(C2(O)Cc3cccc[n+]3C2c2ccccc2)cc1 (stereo not drawn)	2.8	55.8*	3.2	-1.6	1.3	-1.4	17.3	10.9	-29.5
CC(C)(C)OC(=O)NCCCCCNC(=O)c1nc[nH]c1C(=O)NCCCCCNC(=O)OC(C)(C)C	-9.7	55.4*	.	-2.2	2.6	-39.1	29.7	2.1	-25.6
Cc1ccc(-n2nnnc2SCC(=O)Nc2cccnc2Cl)cc1	8.1	54.0	16.6	-1.9	0.1	-5.0	29.3	8.1	-7.9
CCOc1ccccc1NC(=O)C(=O)N/N=C/c1cc(Br)ccc1O	-25.4	56.0*	60.9	-1.7	-2.6	-16.1	63.3*	38.8*	58.5*
COc1ccc(C(=O)Nc2ccc(N3CCOCC3)cc2)cc1S(=O)(=O)N1CCOCC1	0.3	-1.9	.	-0.9	1.4	19.2	.	.	.
O=C(NC1CCCC1)C(c1ccccc1)N(Cc1cccnc1)C(=O)Cc1cccs1 (stereo not drawn)	-30.5	57.3*	2.4	-1.1	-1.1	1.3	22.9	0.5	6.4
CCOC(=O)c1nn(-c2ccc(OC)cc2)c(=O)c2c(N)scc12	-13.0	6.1	19.1	0.5	-1.9	-2.8	.	.	.
C=CCN1C(=O)/C(=C\c2ccc(Cl)cc2)N=C1SCC(=O)NCCC	18.4	55.9*	75.7*	1.6	-2.4	-3.7	16.9	20.3	10.1
Cc1cccc(N=C2NN=C(c3ccc4c(c3)OCCO4)CS2)c1	-103.9	-24.3	40.4	-5.6	1.6	-91.5	.	.	.
COc1cc(S(=O)(=O)NCc2ccc3c(c2)OCO3)ccc1F	13.6	0.6	.	-2.3	0.5	11.8	.	.	.
CCOc1ccc(/C(O)=C/C(=O)C(=O)Nc2ccc(S(=O)(=O)NC(C)=O)cc2)cc1	-4.6	83.8*	2.9	-2.3	-1.4	-15.2	17.2	12.1	-11.2
Cc1nn(C(C)(C)C)c(OC(=O)c2ccc3c(c2)OCO3)c1Sc1ccccc1	23.5	18.3	44.1	-0.7	0.1	4.2	.	.	.
C/C(=N\NC(=O)c1ccn(C)n1)c1ccc(NC(=O)C2CCC2)cc1	-0.2	71.9*	.	-1.0	-3.1	-12.9	21.0	14.1	18.5
CS(=O)(=O)N1CCCCC1CCN1CCCCC1 (stereo not drawn)	.	5.3	.	.	.	.	.	.	.
COc1ccc(-n2nc(C(=O)NCC(=O)NCCC3=CCCCC3)c3ccccc3c2=O)c(OC)c1	-1.0	56.2*	.	-4.8	0.4	-9.9	19.6	7.9	-56.6
Cc1sc2ncnc(NCC(O)c3ccc([N+](=O)[O-])cc3)c2c1C (stereo not drawn)	46.9	68.3*	.	2.8	9.0	8.8	70.7*	29.5*	6.6
C(=NN1CCCCCC1)c1cccc2ccccc12	.	-6.3	.	.	.	.	.	.	.
Cc1c(Br)cnn1C(C)C(=O)N1CCN(c2ccccc2F)CC1 (stereo not drawn)	0.3	-10.9	.	-1.5	0.0	-2.4	.	.	.
CN(C)S(=O)(=O)n1cnc([C@@H]2[C@@H]3C(=O)OC[C@@H]3C[C@]23N=CN(Cc2ccccc2)C3=O)c1	6.9	-8.7	.	-0.3	2.6	15.8	.	.	.
COc1cc(CCNC(=O)c2ccccc2NC(=O)C2=C(C)OCCS2)cc(OC)c1OC	-12.2	98.8*	.	-2.9	-0.5	-8.1	18.5	-1.0	12.4
CCOC(=O)c1csc(NC(=O)CN2CCOCC2)n1	-8.2	1.9	.	-2.2	-2.2	-5.6	.	.	.
COc1ccc(NC(=O)c2ccc(N3C(=O)C4CC=C(C)CC4C3=O)cc2)c(OC)c1 (stereo not drawn)	-6.6	-5.7	.	10.8	-0.3	11.2	.	.	.
SMILES	Jurkat NFkB inh	Gli-Sufu block	CHOP inh	XBP1 UPR activ	UPR CHOP act	697 NFkB inh	Gli-Sufu confirm	SufuKO cytotox	Wnt3a cs
O=C(Cc1ccc(Cl)cc1Cl)Nc1ccncc1	31.6	50.7	.	-5.6	0.9	-1.2	43.3	16.4	22.3
NNc1nc2cc3c(cc2s1)OCCO3	-14.5	-17.0	.	-3.9	-1.4	-73.9	.	.	.
CCOc1ccc(OCC(=O)OCC(=O)Nc2ccccc2C#N)cc1	13.3	1.9	.	0.4	0.0	8.8	.	.	.
CC1CCN(C(=S)Nc2ccc(F)cc2)CC1	0.2	64.4*	-0.2	-0.3	3.5	-5.0	15.4	22.4	-9.3
CCOC(=O)C1=CNS(=O)(=O)NC1c1ccc(C[C@H](NC(=O)CNC(=O)CCc2ccccc2)C(N)=O)cc1 (stereo partly drawn)	.	-1.2	.	-0.2	1.3	2.9	.	.	.
Cc1ccc(NC(=O)/C=C/c2ccc([N+](=O)[O-])s2)c(C)c1	.	72.3*	19.2	.	.	.	36.9	4.7	89.7*
COc1cc(NC(=O)CSc2nc(C)cc(C)n2)cc(OC)c1OC	21.1	52.2	20.7	1.9	-2.7	13.2	10.1	2.7	-9.2
COc1ccc(NS(=O)(=O)c2ccc(OC)c(N(C)S(=O)(=O)c3ccc(Cl)cc3)c2)cc1	13.1	74.2*	69.8	-4.9	1.8	-48.0	42.6	39.4*	-34.8
Cc1ccc(-c2csc3ncnc(N4CCN(Cc5ccccc5)CC4)c23)cc1	4.3	12.9	.	-2.3	6.7	-8.9	.	.	.
CC(C)Oc1ccc(S(=O)(=O)N2CCCCC2)cc1NC(=O)C1CSC2(C)CCC(=O)N12 (stereo not drawn)	-6.5	12.2	.	1.4	-1.5	-11.7	.	.	.
Cc1ccc(NC(=S)NC(=O)C2CCCCC2)c(Br)c1	-93.9	-83.3	.	7.4	6.1	-146.6	.	.	.
Fc1ccc2[nH]c3c(N4CCN(c5ccccc5)CC4)ncnc3c2c1	26.5	-10.6	60.8	0.0	0.8	-21.1	.	.	.
CSc1ccc(Cl)c(C(=O)N(C)CC(=O)Nc2ccc(N3CCOCC3)cc2)c1	0.7	-11.6	.	-1.8	0.0	13.6	.	.	.
O=c1oc2ccccc2c2c1C(c1ccc(Cl)cc1)Nc1ccc3ccccc3c1-2 (stereo not drawn)	17.5	10.6	52.6	1.8	3.6	-30.8	.	.	.
CCN(C(=O)COC(=O)/C=C/c1cnc2ccccc2n1)C1CCS(=O)(=O)C1 (stereo not drawn)	0.3	56.1*	4.0	-0.4	-1.8	18.5	17.8	-3.1	-14.5
Cc1ccc2oc(=O)c3cnn(CC(=O)NC4CCCCC4C)c3c2c1 (stereo not drawn)	13.8	99.3*	56.8	-0.6	0.0	7.0	20.2	11.1	1.1

Assay outcomes deposited in PubChem by several laboratories.
